# Key:
# KB [1] = assay: Cytotoxicity against vincristine-resistant human KB cells assessed as growth inhibition after 72 hrs by MTT assay in presence of vincristine; type: functional, cell-based
# KB [2] = assay: Cytotoxicity against vincristine-resistant human KB cells assessed as growth inhibition after 72 hrs by MTT assay; type: functional, cell-based
# KB [3] = assay: Cytotoxicity against vincristine-sensitive human KB cells assessed as growth inhibition after 72 hrs by MTT assay; type: functional, cell-based
# HCT-116 [4] = assay: Induction of apoptosis in human HCT116 cells assessed as late apoptotic cells at 2 times IC50 after 48 hrs by annexin V-FITC/propidium iodide staining-based flow cytometric analysis (reference value: 2.27%); type: functional
# HCT-116 [5] = assay: Induction of apoptosis in human HCT116 cells assessed as necrotic cells at IC50 after 48 hrs by annexin V-FITC/propidium iodide staining-based flow cytometric analysis (reference value: 1.84%); type: functional
# HT-29 = assay: Cytotoxicity against human HT-29 cells assessed as growth inhibition after 72 hrs by MTT assay; type: functional, cell-based; details: HT-29, 72 h
# HCT-116 [6] = assay: Induction of apoptosis in human HCT116 cells assessed as late apoptotic cells at IC50 after 48 hrs by annexin V-FITC/propidium iodide staining-based flow cytometric analysis (reference value: 2.27%); type: functional
# HCT-116 [7] = assay: Induction of apoptosis in human HCT116 cells assessed as necrotic cells at 2 times IC50 after 48 hrs by annexin V-FITC/propidium iodide staining-based flow cytometric analysis (reference value: 1.84%); type: functional
# MDA-MB-468 [8] = assay: Induction of apoptosis in human MDA-MB-468 cells assessed as necrotic cells at IC50 after 48 hrs by annexin V-FITC/propidium iodide staining-based flow cytometric analysis (reference value: 0.25%); type: functional
# HCT-116 [9] = assay: Cell cycle arrest in human HCT116 cells assessed as accumulation at pre-G1 phase at IC50 to 2 times IC50 after 48 hrs relative to control; type: functional
# In short: (§1)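 Cells were exposed for 48 h, then analysed by flow-cytometric cell cycle profiling. Pre-G1 events were scored and compared with untreated control, with significance at p < 0.05.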
# HCT-116 [10] = assay: Cytotoxicity against human HCT116 cells assessed as growth inhibition after 72 hrs by MTT assay; type: functional, cell-based; details: HCT-116, 72 h
# MDA-MB-468 [11] = assay: Induction of apoptosis in human MDA-MB-468 cells assessed as necrotic cells at 2 times IC50 after 48 hrs by annexin V-FITC/propidium iodide staining-based flow cytometric analysis (reference value: 0.25%); type: functional
# MDA-MB-468 [12] = assay: Induction of apoptosis in human MDA-MB-468 cells assessed as early apoptotic cells at 2 times IC50 after 48 hrs by annexin V-FITC/propidium iodide staining-based flow cytometric analysis (reference value: 3.24%); type: functional
# MDA-MB-468 [13] = assay: Induction of apoptosis in human MDA-MB-468 cells assessed as viable cells at IC50 after 48 hrs by annexin V-FITC/propidium iodide staining-based flow cytometric analysis (reference value: 92.9%); type: functional
# MDA-MB-468 [14] = assay: Induction of apoptosis in human MDA-MB-468 cells assessed as early apoptotic cells at IC50 after 48 hrs by annexin V-FITC/propidium iodide staining-based flow cytometric analysis (reference value: 3.24%); type: functional
# HCT-116 [15] = assay: Induction of apoptosis in human HCT116 cells assessed as viable cells at 2 times IC50 after 48 hrs by annexin V-FITC/propidium iodide staining-based flow cytometric analysis (reference value: 94.4%); type: functional
# HCT-116 [16] = assay: Induction of apoptosis in human HCT116 cells assessed as early apoptotic cells at IC50 after 48 hrs by annexin V-FITC/propidium iodide staining-based flow cytometric analysis (reference value: 1.45%); type: functional
# A549 = assay: Cytotoxicity against human A549 cells assessed as growth inhibition after 72 hrs by MTT assay; type: functional, cell-based; details: A549, 72 h
# HCT-116 [17] = assay: Induction of apoptosis in human HCT116 cells assessed as early apoptotic cells at 2 times IC50 after 48 hrs by annexin V-FITC/propidium iodide staining-based flow cytometric analysis (reference value: 1.45%); type: functional
# HCT-116 [18] = assay: Induction of apoptosis in human HCT116 cells assessed as viable cells at IC50 after 48 hrs by annexin V-FITC/propidium iodide staining-based flow cytometric analysis (reference value: 94.4%); type: functional
# MDA-MB-468 [19] = assay: Induction of apoptosis in human MDA-MB-468 cells assessed as late apoptotic cells at IC50 after 48 hrs by annexin V-FITC/propidium iodide staining-based flow cytometric analysis (reference value: 3.65%); type: functional
# MDA-MB-468 [20] = assay: Cytotoxicity against human MDA-MB-468 cells assessed as growth inhibition after 72 hrs by MTT assay; type: functional, cell-based; details: MDA-MB-468, 72 h
# MDA-MB-468 [21] = assay: Induction of apoptosis in human MDA-MB-468 cells assessed as viable cells at 2 times IC50 after 48 hrs by annexin V-FITC/propidium iodide staining-based flow cytometric analysis (reference value: 92.9%); type: functional
# MDA-MB-468 [22] = assay: Cell cycle arrest in human MDA-MB-468 cells assessed as accumulation at pre-G1 phase at IC50 to 2 times IC50 after 48 hrs relative to control; type: functional; in short: as §1
# MCF7 = assay: Cytotoxicity against human MCF7 cells assessed as growth inhibition after 72 hrs by MTT assay; type: functional, cell-based; details: MCF7, 72 h
# MDA-MB-468 [23] = assay: Induction of apoptosis in human MDA-MB-468 cells assessed as late apoptotic cells at 2 times IC50 after 48 hrs by annexin V-FITC/propidium iodide staining-based flow cytometric analysis (reference value: 3.65%); type: functional
structure (smiles),measurement,setting,value
CC[C@H]1C[C@H]2C[C@H]3c4[nH]c5cc(C6CCC(=O)N6)c(OC)cc5c4CCN(C2)[C@@H]13 (stereo partly specified),IC50,KB [1],> 25 µg/mL
same,IC50,KB [2],> 25 µg/mL
same,IC50,KB [3],> 25 µg/mL
CC[C@H]1C[C@H]2C[C@@H]3[C@H]1N(C2)C[C@@H](O)[C@@]31Nc2ccc(OC)cc2C1=O,IC50,KB [1],53.2 µM
same,IC50,KB [2],> 25 µg/mL
same,IC50,KB [3],> 25 µg/mL
C/C=C1/CN2[C@H]3C[C@H]1C1(C(=O)OC)C[C@]4(C[C@@H]21)c1ccccc1N(C)[C@H]34 (stereo partly specified),IC50,KB [1],2.62 µM
same,IC50,KB [2],> 25 µg/mL
same,IC50,KB [3],> 25 µg/mL
CC[C@]1(O)C[C@@H]2CC(=O)n3c4c(c5ccccc53)CCN(C1)[C@@H]42,IC50,KB [1],> 25 µg/mL
same,IC50,KB [2],> 25 µg/mL
same,IC50,KB [3],> 25 µg/mL
CC[C@H]1C[C@H]2C[C@H]3c4[nH]c5ccc(OC)cc5c4C(=O)CN(C2)[C@@H]13,IC50,KB [1],> 25 µg/mL
same,IC50,KB [2],> 25 µg/mL
same,IC50,KB [3],> 25 µg/mL
C/C=C1/C[N+]2(CCl)CC[C@]34C(=C(C=O)[C@H]1C[C@@H]32)Nc1ccccc14.[Cl-] (stereo partly specified),IC50,KB [1],> 25 µg/mL
same,IC50,KB [2],> 25 µg/mL
same,IC50,KB [3],> 25 µg/mL
C/C=C1/CN(C)[C@H]2Cc3c([nH]c4ccccc34)[C@@H](c3cc4[nH]c5c(c4cc3OC)CCN3C[C@H]4C[C@H](CC)[C@H]3[C@H]5C4)C[C@H]1[C@]2(CO)C(=O)OC,IC50,KB [1],0.98 µM
same,Activity,HCT-116 [4],72.4%
same,Activity,HCT-116 [5],3%
same,IC50,HT-29,2.57 µM
same,Activity,HCT-116 [6],11.4%
same,Activity,HCT-116 [7],14.5%
same,Activity,MDA-MB-468 [8],0.18%
same,Activity,HCT-116 [9],80%
same,IC50,HCT-116 [10],2.91 µM
same,Activity,MDA-MB-468 [11],1.68%
same,Activity,MDA-MB-468 [12],21.4%
same,Activity,MDA-MB-468 [13],90.1%
same,Activity,MDA-MB-468 [14],3.95%
same,Activity,HCT-116 [15],4.85%
same,Activity,HCT-116 [16],6.98%
same,IC50,A549,3.06 µM
same,Activity,HCT-116 [17],8.25%
same,Activity,HCT-116 [18],79.6%
same,Activity,MDA-MB-468 [19],5.76%
same,IC50,KB [2],1.21 µM
same,IC50,KB [3],1.39 µM
same,IC50,MDA-MB-468 [20],2.77 µM
same,Activity,MDA-MB-468 [21],63.1%
same,Activity,MDA-MB-468 [22],35%
same,IC50,MCF7,4.19 µM
same,Activity,MDA-MB-468 [23],13.8%
C/C=C1/CN[C@H]2Cc3c([nH]c4ccccc34)[C@@H](c3cc4[nH]c5c(c4cc3OC)CCN3C[C@H]4C[C@H](CC)[C@H]3[C@H]5C4)C[C@H]1[C@@H]2C(=O)OC,IC50,KB [1],1.2 µM
same,Activity,HCT-116 [4],43.7%
same,Activity,HCT-116 [5],48.4%
same,IC50,HT-29,1.58 µM
same,Activity,HCT-116 [6],22%
same,Activity,HCT-116 [7],46.4%
same,Activity,MDA-MB-468 [8],0.17%
same,Activity,HCT-116 [9],80%
same,IC50,HCT-116 [10],2.03 µM
same,Activity,MDA-MB-468 [11],2.68%
same,Activity,MDA-MB-468 [12],42.5%
same,Activity,MDA-MB-468 [13],93%
same,Activity,MDA-MB-468 [14],3.7%
same,Activity,HCT-116 [15],6.4%
same,Activity,HCT-116 [16],7.76%
same,IC50,A549,2.83 µM
same,Activity,HCT-116 [17],3.5%
same,Activity,HCT-116 [18],21.9%
same,Activity,MDA-MB-468 [19],3.15%
same,IC50,KB [2],1.11 µM
same,IC50,KB [3],0.95 µM
same,IC50,MDA-MB-468 [20],0.7 µM
same,Activity,MDA-MB-468 [21],22.8%
same,Activity,MDA-MB-468 [22],35%
same,IC50,MCF7,3.23 µM
same,Activity,MDA-MB-468 [23],32%
C/C=C1/CN(C)[C@H]2Cc3c([nH]c4ccccc34)[C@@H](c3cc4[nH]c5c(c4cc3OC)CCN3C[C@H]4C[C@H](CC)[C@H]3[C@H]5C4)C[C@H]1[C@@H]2C(=O)OC,IC50,KB [1],0.8 µM
same,IC50,KB [2],0.98 µM
same,IC50,KB [3],1.53 µM
C/C=C1/CN(C)[C@H]2Cc3c([nH]c4ccccc34)[C@@H](c3cc4c(cc3OC)C(=O)[C@@]3(CCN5C[C@H]6C[C@H](CC)[C@H]5[C@H]3C6)N4)C[C@H]1[C@@H]2C(=O)OC,IC50,KB [1],1.21 µM
same,IC50,KB [2],1.06 µM
same,IC50,KB [3],1.06 µM
